Experimental findings from ChEMBL document CHEMBL2417372, “Design, synthesis, and mechanism of action of 2-(3-hydroxy-5-methoxyphenyl)-6-pyrrolidinylquinolin-4-one as a potent anticancer lead” (Bioorg Med Chem Lett, 2013) are described below.

The structures appear in SMILES notation. Calls of active or inactive are those of the source. The calls are words filed in the database; no cut-off is given here. Bounds are passed on as bounds.

In one assay the test system is NCI-H460. Nature of the assay: Cytotoxicity against human NCI-H460 cells after 48 hrs. The class given is functional, cell-based. As to conditions: NCI-H460, 48 h.
The nature of assay [1]: Cytotoxicity against human Hep3B cells after 48 hrs. It counts as functional, cell-based, Hep 3B2. In a few lines: (§1)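 MTT viability assay on log-phase cells at 37 °C, exposed to compound or DMSO vehicle for 48 h. MTT (1 mg/mL in PBS) was then added for 2 h, and absorbance was read at 570 nm with 630 nm correction. IC50 is the concentration giving 50% proliferation inhibition. Cells were cultured in 5% CO2: HL-60 in RPMI-1640 with 10% FBS; Hep3B in DMEM/F12 with 10% FBS; Detroit 551 in DMEM with 10% FBS.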

The test system of a further assay is Detroit 551. The assay is described as follows: Cytotoxicity against human Detroit 551 cells after 48 hrs. As to conditions: Detroit 551, 48 h. It counts as cell-based. A digest of the protocol:
as §1

Another assay deals with HL-60. The assay is described as follows: Cytotoxicity against human HL60 cells after 48 hrs. It counts as functional, cell-based. The following applies: HL-60, 48 h. In a few lines:
as §1

The next assay has as its target Tubulin (Sus scrofa) (UniProt P02554+P02550). As to conditions: 1 uM.
Assay [2] has as its target T1, Tubulin (Homo sapiens) (UniProt P68371+Q9H4B7+P0DPH7+P68366+Q13509+Q71U36+P04350+Q3ZCM7+P07437+P68363+Q9BQE3+Q6PEY2+Q13885+Q9BVA1+Q9BUF5). The assay is described as follows: Inhibition of tubulin polymerization in human NCI-H522 cells assessed as alpha-tubulin accumulation in cytoskeletal fraction at 100 nM after 24 hrs by Western blot analysis. It counts as cell-based. In a few lines: (§2)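 NCI-H522 cells were exposed for 24 h to compound (10, 30 or 100 nM) or DMSO vehicle. They were then lysed 5 min at 37 °C in hypotonic buffer (1 mM MgCl2, 2 mM EGTA, 0.5% NP-40, protease inhibitors, 20 mM Tris-HCl pH 6.8) and centrifuged at 15,000 × g for 10 min at 25 °C. α- and β-tubulin were assessed in the cytoskeletal fraction.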
(In general: Immunoblotting shows a protein as a band on a membrane.)

Assay [3] addresses T1, Tubulin (Homo sapiens). Nature of the assay: Inhibition of tubulin polymerization in human NCI-H522 cells assessed as beta-tubulin accumulation in cytoskeletal fraction at 100 nM after 24 hrs by Western blot analysis. The class given is cell-based. A digest of the protocol: as §2

Tubulin (Sus scrofa), sequence (P02550 whole entry, looked up): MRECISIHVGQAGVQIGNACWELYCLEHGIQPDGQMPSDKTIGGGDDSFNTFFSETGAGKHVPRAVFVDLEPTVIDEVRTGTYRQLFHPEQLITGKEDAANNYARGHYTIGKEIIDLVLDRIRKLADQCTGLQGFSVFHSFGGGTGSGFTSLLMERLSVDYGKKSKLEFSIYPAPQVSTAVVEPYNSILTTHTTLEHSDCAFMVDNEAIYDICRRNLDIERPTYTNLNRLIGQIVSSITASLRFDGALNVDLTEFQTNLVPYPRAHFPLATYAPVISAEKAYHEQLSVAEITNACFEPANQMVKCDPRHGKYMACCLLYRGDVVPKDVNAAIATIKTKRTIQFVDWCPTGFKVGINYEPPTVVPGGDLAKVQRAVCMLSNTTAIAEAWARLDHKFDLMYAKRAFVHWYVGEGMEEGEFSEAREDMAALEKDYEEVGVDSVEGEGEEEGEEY
Tubulin (Sus scrofa), sequence (P02554 whole entry, looked up): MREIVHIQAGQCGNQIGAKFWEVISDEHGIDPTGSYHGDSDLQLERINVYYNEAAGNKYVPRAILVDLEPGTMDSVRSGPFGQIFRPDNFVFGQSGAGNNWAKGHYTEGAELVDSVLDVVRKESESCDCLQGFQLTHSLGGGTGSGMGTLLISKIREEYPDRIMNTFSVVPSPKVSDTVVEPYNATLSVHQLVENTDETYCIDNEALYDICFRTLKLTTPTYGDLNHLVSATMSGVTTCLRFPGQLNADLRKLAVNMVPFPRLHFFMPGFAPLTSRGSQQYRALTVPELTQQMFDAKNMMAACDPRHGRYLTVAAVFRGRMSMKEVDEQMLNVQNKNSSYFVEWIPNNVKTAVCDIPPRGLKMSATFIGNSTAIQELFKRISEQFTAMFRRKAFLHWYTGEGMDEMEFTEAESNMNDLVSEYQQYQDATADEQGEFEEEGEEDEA

Take `COc1cc(O)cc(-c2cc(=O)c3cc(N4CCOCC4)ccc3[nH]2)c1`: the half-maximal inhibitory concentration (IC50) – broadly, the concentration needed to halve the response being measured – with NCI-H460 was above 100 µM; in assay [1], 6.03 µM; with Detroit 551 it was above 100 µM; in the assay on HL-60, 3.9 µM.
Take `COc1cc(O)cc(-c2cc(=O)c3cc4c(cc3[nH]2)OCO4)c1`: the IC50 with NCI-H460 was above 50 µM; in assay [1], above 50 µM; in the assay with Detroit 551, above 50 µM; in the assay with HL-60, 0.5 µM.
Turning to `O=c1cc(-c2cc(O)cc(O)c2)[nH]c2cc3c(cc12)OCO3`, the half-maximal inhibitory concentration (IC50) in the assay with NCI-H460 was above 25 µM; in assay [1], above 25 µM; with HL-60, 8.71 µM.
Take `CC[C@]1(O)C[C@H]2CN(CCc3c([nH]c4ccccc34)[C@@](C(=O)OC)(c3cc4c(cc3OC)N(C=O)[C@H]3[C@@](O)(C(=O)OC)[C@H](OC(C)=O)[C@]5(CC)C=CCN6CC[C@]43[C@@H]65)C2)C1`: the inhibition entry on Tubulin (Sus scrofa), on Tubulin (Homo sapiens) [2] and on Tubulin (Homo sapiens) [3] was “Active” throughout.
Take `O=c1cc(-c2ccc(O)cc2)[nH]c2cc3c(cc12)OCO3`: the 50% inhibitory concentration (IC50) in the assay on NCI-H460 was above 100 µM; in assay [1] it was 22.3 µM; with Detroit 551, 41 µM; in the assay with HL-60, 3.26 µM.
The corresponding values for `COc1cc(O)cc(-c2cc(=O)c3cc(N(C)C)ccc3[nH]2)c1` are above 50 µM, 6.15 µM, above 50 µM and 0.22 µM.
Take `O=c1cc(-c2ccccc2O)[nH]c2cc3c(cc12)OCO3`: the concentration for half-maximal inhibition (IC50) is 19.1 µM in the assay on NCI-H460, 8.04 µM in assay [1], 48.9 µM with Detroit 551 and 7.62 µM in the assay on HL-60.
On to `CCOc1cc(O)cc(-c2cc(=O)c3cc(N4CCCC4)ccc3[nH]2)c1`, for which the IC50 in the assay with NCI-H460 turned out to be 0.59 µM; in assay [1], 0.07 µM; with Detroit 551, 13.2 µM; in the assay on HL-60, 0.02 µM.
Consider `O=c1cc(-c2cc(O)cc(O)c2)[nH]c2ccc(N3CCCC3)cc12`, for which the half-maximal inhibitory concentration (IC50) with NCI-H460 is 13.9 µM; in assay [1] it was 1.58 µM; with Detroit 551, above 25 µM; in the assay with HL-60, 0.34 µM.
Take `CCOc1cc(O)cc(-c2cc(=O)c3cc4c(cc3[nH]2)OCO4)c1`: the IC50 with NCI-H460 was above 25 µM; in assay [1] it was 25 µM; with HL-60, 0.5 µM.
For `COc1cccc(-c2cc(O)c3cc4c(cc3n2)OCO4)c1`, the IC50 in the assay with NCI-H460 was 0.2 µM; in assay [1], 0.08 µM; in the assay with Detroit 551, 4.77 µM; in the assay on HL-60 it was 0.08 µM.
As to `Oc1cccc(-c2cc(O)c3cc4c(cc3n2)OCO4)c1`, the concentration for half-maximal inhibition (IC50) in the assay on NCI-H460 was 17 µM; in assay [1], 1.05 µM; in the assay with Detroit 551, 21.8 µM; in the assay with HL-60, 0.25 µM.
Turning to `CC[C@]1(O)C[C@@H]2CN(CCc3c([nH]c4ccccc34)[C@@](C(=O)OC)(c3cc4c(cc3OC)N(C)[C@H]3[C@@](O)(C(=O)OC)[C@H](OC(C)=O)[C@]5(CC)C=CCN6CC[C@]43[C@@H]65)C2)C1`, the inhibition result at Tubulin (Sus scrofa), at Tubulin (Homo sapiens) [2] and on Tubulin (Homo sapiens) [3] was “Active” throughout.
